Residue numbers refer to the chain shown, from its start.
Columns and labels:
Conditions in all cases: stereoisomer not certain
[1] = target: T1, OR5P3 (Homo sapiens) (UniProt Q8WZ94)
T1 sequence (whole entry): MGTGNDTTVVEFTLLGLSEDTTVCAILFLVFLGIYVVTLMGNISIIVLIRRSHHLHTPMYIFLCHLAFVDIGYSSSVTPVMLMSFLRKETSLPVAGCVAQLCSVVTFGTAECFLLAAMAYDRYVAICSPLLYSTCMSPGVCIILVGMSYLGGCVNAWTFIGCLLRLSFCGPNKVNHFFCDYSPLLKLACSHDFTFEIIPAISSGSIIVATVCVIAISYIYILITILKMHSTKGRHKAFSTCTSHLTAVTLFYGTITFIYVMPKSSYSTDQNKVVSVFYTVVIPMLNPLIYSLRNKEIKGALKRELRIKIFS
Outline: (§1)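 Whether a receptor–molecule pair is responsive (active) rests on the original authors' judgment that its measured signal was statistically different from baseline. Pairs without that judgment are non-responsive (inactive). Sources used varied assay methods, commonly transient luciferase assays in mammalian cell lines.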

[2] = target: T2, OR5M8 (Homo sapiens) (UniProt Q8NGP6)
T2 sequence (whole entry): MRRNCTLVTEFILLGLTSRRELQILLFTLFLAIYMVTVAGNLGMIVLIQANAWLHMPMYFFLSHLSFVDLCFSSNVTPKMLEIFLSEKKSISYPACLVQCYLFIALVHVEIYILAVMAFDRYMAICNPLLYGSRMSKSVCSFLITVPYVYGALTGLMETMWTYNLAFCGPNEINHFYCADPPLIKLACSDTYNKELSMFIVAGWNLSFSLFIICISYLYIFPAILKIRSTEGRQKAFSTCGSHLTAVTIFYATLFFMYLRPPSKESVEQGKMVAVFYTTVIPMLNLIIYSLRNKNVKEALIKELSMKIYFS
Outline: as §1

[3] = target: T3, OR5M9 (Homo sapiens) (UniProt Q8NGP3)
T3 sequence (whole entry): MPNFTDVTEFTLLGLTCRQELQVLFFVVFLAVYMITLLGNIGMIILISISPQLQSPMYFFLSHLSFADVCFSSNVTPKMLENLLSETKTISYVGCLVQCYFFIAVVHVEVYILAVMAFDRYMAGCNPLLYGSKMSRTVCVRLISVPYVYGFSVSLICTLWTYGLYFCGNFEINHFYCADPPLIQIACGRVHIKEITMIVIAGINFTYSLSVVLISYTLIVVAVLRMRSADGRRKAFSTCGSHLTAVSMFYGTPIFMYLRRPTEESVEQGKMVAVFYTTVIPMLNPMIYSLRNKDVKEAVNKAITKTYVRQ
Outline: as §1

[4] = target: T4, OR5P2 (Homo sapiens) (UniProt Q8WZ92)
T4 sequence (whole entry): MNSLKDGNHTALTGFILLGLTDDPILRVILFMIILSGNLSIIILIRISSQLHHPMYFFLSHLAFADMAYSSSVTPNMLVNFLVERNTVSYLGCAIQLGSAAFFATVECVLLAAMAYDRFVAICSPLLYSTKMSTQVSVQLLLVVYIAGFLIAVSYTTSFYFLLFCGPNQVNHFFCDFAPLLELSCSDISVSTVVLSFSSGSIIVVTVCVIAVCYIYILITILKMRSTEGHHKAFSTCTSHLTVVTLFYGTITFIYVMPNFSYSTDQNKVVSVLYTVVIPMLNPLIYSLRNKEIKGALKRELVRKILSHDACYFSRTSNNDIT
Outline: as §1

[5] = target: T5, OR5T1 (Homo sapiens) (UniProt Q8NG75)
T5 sequence (whole entry): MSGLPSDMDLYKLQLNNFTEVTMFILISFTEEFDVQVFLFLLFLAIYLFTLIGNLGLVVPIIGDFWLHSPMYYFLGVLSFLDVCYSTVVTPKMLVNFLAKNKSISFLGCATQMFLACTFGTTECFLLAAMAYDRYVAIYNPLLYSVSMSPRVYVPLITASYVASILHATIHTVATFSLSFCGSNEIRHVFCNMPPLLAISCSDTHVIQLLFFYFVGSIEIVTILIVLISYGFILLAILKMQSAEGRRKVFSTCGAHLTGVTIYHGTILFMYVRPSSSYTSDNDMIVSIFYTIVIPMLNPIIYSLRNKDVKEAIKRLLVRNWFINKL
Outline: as §1

[6] = target: T6, OR5T2 (Homo sapiens) (UniProt Q8NGG2)
T6 sequence (whole entry): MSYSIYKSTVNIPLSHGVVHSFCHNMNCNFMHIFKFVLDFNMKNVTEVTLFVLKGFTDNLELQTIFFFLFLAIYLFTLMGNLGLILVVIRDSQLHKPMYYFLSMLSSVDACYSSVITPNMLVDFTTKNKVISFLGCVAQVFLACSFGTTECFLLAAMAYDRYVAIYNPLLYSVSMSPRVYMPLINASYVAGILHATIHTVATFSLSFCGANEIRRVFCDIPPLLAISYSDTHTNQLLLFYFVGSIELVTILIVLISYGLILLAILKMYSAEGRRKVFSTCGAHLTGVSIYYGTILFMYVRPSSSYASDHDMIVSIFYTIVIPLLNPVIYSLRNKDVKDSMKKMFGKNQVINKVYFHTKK
Outline: as §1

[7] = target: T7, OR5T3 (Homo sapiens) (UniProt Q8NGG3)
T7 sequence (whole entry): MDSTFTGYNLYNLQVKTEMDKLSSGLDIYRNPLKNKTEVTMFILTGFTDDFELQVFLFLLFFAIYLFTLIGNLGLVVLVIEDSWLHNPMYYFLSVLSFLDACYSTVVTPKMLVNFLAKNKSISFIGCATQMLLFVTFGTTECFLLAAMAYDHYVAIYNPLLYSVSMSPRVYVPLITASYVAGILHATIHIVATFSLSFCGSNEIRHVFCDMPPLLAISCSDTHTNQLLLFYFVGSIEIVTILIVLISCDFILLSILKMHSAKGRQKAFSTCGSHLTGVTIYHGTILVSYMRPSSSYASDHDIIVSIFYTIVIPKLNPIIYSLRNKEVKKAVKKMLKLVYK
Outline: as §1

[8] = target: T8, OR5V1 (Homo sapiens) (UniProt Q9UGF6)
T8 sequence (whole entry): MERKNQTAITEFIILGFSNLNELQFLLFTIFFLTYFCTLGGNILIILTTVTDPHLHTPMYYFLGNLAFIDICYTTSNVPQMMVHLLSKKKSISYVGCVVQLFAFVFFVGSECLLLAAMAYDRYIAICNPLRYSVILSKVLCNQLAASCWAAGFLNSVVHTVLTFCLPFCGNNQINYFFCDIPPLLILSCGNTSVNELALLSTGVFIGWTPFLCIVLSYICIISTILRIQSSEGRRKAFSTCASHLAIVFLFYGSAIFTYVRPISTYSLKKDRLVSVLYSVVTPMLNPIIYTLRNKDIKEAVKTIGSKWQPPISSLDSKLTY
Outline: as §1

[9] = target: T9, OR5W2 (Homo sapiens) (UniProt Q8NH69)
T9 sequence (whole entry): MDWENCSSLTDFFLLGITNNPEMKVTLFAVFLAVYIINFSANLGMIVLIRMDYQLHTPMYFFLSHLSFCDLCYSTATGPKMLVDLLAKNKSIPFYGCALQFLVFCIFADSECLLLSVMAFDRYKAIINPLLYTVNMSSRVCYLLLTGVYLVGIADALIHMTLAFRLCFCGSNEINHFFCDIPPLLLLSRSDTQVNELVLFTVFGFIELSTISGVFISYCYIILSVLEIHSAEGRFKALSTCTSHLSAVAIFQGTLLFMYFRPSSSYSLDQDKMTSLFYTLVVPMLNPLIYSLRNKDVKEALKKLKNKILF
Outline: as §1

[10] = target: T10, OR6A2 (Homo sapiens) (UniProt O95222)
T10 sequence (whole entry): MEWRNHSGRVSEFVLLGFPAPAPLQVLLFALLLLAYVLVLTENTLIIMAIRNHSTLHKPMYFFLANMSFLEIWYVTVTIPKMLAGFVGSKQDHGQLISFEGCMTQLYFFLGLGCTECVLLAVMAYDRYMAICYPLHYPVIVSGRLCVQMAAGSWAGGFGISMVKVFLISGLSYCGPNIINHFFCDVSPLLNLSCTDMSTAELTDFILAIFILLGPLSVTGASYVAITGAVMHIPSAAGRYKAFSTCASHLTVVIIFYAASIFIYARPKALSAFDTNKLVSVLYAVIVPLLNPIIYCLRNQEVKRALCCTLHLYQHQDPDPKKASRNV
Outline: as §1

[11] = target: T11, OR6B1 (Homo sapiens) (UniProt O95007)
T11 sequence (whole entry): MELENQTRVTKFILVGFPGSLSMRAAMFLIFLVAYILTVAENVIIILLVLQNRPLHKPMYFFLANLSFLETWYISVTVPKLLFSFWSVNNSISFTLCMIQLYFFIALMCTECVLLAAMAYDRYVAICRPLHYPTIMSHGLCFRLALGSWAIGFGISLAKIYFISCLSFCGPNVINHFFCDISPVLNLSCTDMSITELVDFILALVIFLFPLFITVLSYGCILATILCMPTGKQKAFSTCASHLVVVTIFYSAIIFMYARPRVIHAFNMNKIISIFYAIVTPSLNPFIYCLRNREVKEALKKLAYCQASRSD
Outline: as §1

[12] = target: T12, OR6B2 (Homo sapiens) (UniProt Q6IFH4)
T12 sequence (whole entry): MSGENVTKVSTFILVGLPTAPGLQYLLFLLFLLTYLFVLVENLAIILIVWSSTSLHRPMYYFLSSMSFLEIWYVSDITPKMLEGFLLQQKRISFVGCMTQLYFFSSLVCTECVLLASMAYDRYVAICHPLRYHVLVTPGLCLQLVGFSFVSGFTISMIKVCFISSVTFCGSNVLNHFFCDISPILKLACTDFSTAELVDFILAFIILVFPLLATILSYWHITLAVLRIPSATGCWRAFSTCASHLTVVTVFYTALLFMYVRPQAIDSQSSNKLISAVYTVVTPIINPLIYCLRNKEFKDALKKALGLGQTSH
Outline: as §1

[13] = tested on: T13, OR5MA L2F C311H
T13 sequence (whole entry): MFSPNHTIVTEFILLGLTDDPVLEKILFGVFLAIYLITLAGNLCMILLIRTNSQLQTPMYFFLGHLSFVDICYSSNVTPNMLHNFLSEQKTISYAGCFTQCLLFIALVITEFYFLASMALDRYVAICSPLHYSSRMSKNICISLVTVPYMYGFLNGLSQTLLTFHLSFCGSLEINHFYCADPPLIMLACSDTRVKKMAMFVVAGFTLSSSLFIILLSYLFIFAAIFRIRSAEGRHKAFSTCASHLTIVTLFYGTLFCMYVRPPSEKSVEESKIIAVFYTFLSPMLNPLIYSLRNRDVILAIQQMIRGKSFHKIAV
Outline: as §1

[14] = tested on: T14, OR5MA L2F Q54H C311H
T14 sequence (whole entry): T13 sequence (whole entry) with Q54H
Outline: as §1

[15] = tested on: T15, OR5P3 L301R
T15 sequence (whole entry): T1 sequence (whole entry) with L301R
Outline: as §1

[16] = tested on: T16, OR5R1 C122R S128G F184L
T16 sequence (whole entry): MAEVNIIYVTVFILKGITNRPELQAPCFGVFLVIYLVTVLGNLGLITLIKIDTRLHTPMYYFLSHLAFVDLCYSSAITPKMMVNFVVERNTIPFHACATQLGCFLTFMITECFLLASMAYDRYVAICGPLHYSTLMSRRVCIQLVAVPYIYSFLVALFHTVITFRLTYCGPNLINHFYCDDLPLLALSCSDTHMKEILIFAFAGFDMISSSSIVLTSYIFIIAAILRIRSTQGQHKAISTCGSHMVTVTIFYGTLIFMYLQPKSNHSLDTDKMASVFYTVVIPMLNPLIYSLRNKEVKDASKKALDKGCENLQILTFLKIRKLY
Outline: as §1

[17] = tested on: T17, OR5T2 S4G
T17 sequence (whole entry): T6 sequence (whole entry) with S4G
Outline: as §1

[18] = tested on: T18, OR5W2 R189C
T18 sequence (whole entry): T9 sequence (whole entry) with R189C
Outline: as §1

[19] = tested on: T19, OR6A2 I50V
T19 sequence (whole entry): T10 sequence (whole entry) with I50V
Outline: as §1

[20] = tested on: T20, OR6B2 R122C C179R
T20 sequence (whole entry): T12 sequence (whole entry) with R122C, C179R
Outline: as §1

Measured: odorant receptor agonist call;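 also: active if original authors judged signal statistically different from baseline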

CCCCCC=O
inactive: [1]

C=C(C)C1CCC(C)C(=O)C1 (configuration not stated)
inactive: [1]

CC1CCCCCCCCCCCCC(=O)C1 (configuration not stated)
inactive: [2] | [3] | [4] | [1] | [5] | [6] | [7] | [8] | [9] | [10] | [11] | [12]

CCC1OC(C)=C(O)C1=O (configuration not stated)
inactive: [2] | [3] | [13] | [14] | [4] | [1] | [15] | [16] | [5] | [6] | [17] | [7] | [8] | [9] | [18] | [10] | [19] | [11] | [12] | [20]

CCCC(S)CCOC(C)=O (configuration not stated)
inactive: [2] | [3] | [13] | [14] | [4] | [1] | [15] | [16] | [5] | [6] | [17] | [7] | [8] | [9] | [18] | [10] | [19] | [11] | [12] | [20]

CCC(C(=O)O)c1ccccc1 (configuration not stated)
inactive: [1]

CCCCCCCCO
inactive: [1]

CCCCCC1=C(C)CCC1=O
inactive: [1]

C=CCOC(=O)CCCCCC
inactive: [1]

CC1=C(O)C(=O)C(C)O1 (configuration not stated)
inactive: [2] | [3] | [13] | [14] | [4] | [1] | [15] | [16] | [5] | [6] | [17] | [7] | [8] | [9] | [18] | [10] | [19] | [11] | [12] | [20]

CCCCC(S)C(C)CO (configuration not stated)
inactive: [2] | [3] | [4] | [1] | [5] | [6] | [7] | [8] | [9] | [10] | [11] | [12]

CC1=NC(C)C(C)S1 (configuration not stated)
inactive: [2] | [3] | [13] | [14] | [4] | [1] | [15] | [16] | [5] | [6] | [17] | [7] | [8] | [9] | [18] | [10] | [19] | [11] | [12] | [20]

CCCCCC(S)C(C)CO (configuration not stated)
inactive: [2] | [3] | [4] | [1] | [5] | [6] | [7] | [8] | [9] | [10] | [11] | [12]
